ChEMBL document CHEMBL1138272, “Synthesis, characterization, and receptor interaction profiles of enantiomeric bile acids” (J Med Chem, 2007)
Active and inactive are the calls of the source. The calls are words filed in the database; no cut-off is given here.

Columns and labels:
[1] = biological target: T1, Nuclear receptor subfamily 1 group I member 2 (Homo sapiens, UniProt O75469); assay: Activation of human PXR expressed in HEK293 cells at 20 uM by GAL4 activation assay relative to control; type: cell-based; conditions: hek293, 20 µM
T1 sequence (O75469 whole entry): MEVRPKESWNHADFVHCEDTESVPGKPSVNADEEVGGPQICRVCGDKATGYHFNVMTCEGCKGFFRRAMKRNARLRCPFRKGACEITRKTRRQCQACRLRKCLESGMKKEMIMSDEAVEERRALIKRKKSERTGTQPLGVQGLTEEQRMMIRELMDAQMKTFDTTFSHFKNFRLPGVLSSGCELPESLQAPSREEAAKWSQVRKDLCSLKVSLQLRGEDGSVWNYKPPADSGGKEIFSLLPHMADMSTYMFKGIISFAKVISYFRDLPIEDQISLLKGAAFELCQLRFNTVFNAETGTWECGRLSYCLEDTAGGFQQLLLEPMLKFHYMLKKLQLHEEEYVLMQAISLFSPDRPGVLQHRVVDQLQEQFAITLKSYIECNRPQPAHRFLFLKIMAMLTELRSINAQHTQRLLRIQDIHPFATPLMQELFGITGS
Method in brief: (§1)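 HEK293 cells in DMEM/10% super-stripped FBS, 4.0 × 10^4/well, calcium-phosphate transfected with UAS-luciferase (50 ng), GAL4-hFXR or GAL4-hPXR LBD fusion (15 ng), β-galactosidase (10 ng); ligands (5, 20, 50 µM) added 6-8 h later in delipidated medium, harvested 14-16 h later. Luciferase normalized to β-gal, fold over ethanol vehicle; triplicates.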

[2] = biological target: T2, Bile acid receptor (Homo sapiens) (UniProt Q96RI1); assay: Activation of human FXR expressed in HEK293 cells by GAL4 activation assay; type: cell-based; method in brief: as §1
T2 sequence (whole entry): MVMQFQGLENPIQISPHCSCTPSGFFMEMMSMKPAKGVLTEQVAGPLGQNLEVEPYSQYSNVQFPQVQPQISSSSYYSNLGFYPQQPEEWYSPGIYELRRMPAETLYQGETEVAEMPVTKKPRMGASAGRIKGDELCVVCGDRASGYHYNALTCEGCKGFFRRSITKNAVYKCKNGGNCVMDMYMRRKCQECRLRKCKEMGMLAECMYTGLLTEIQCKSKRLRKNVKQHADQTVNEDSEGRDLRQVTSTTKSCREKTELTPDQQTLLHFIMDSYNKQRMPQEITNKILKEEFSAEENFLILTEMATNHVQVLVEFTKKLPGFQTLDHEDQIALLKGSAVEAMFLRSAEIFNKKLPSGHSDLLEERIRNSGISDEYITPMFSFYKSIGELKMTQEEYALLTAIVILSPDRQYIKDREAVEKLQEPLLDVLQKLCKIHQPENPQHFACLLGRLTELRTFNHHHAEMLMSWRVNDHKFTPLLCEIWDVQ

[3] = biological target: T1, Nuclear receptor subfamily 1 group I member 2; assay: Activation of human PXR expressed in HEK293 cells at 50 uM by GAL4 activation assay relative to control; type: cell-based; conditions: hek293, 50 µM; method in brief: as §1
Huh-7 [4] = assay: Activation of SHP gene expression in human Huh7 cells at 20 uM after 18 hrs by RT-PCR; type: functional, cell-based
Method in brief: (§2)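 Huh7 cells seeded 2 × 10^5/well in high-glucose DMEM/10% FBS; next day ligands added in low-glucose DMEM with 5% charcoal-stripped FBS, 18 h. RNA harvested, SYBR green real-time QPCR, ΔΔCt normalized to cyclophilin, fold vs vehicle; N = 3, mean ± SD.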

HepG2 [5] = assay: Activation of SHP gene expression in human HepG2 cells at 10 uM after 18 hrs by RT-PCR; type: functional, cell-based
Method in brief: (§3)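 HepG2 cells seeded 3 × 10^5/well in M199 with 10% FBS and 25 mM HEPES; after 24 h, medium replaced with ligand-containing medium, 18 h. Total RNA isolated; real-time QPCR with SYBR green (12.5 ng cDNA, 150 nM primers); ΔΔCt method normalized to cyclophilin, fold change vs vehicle-treated cells; N = 3, mean ± SD.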

Huh-7 [6] = assay: Activation of BSEP gene expression in human Huh7 cells at 20 uM after 18 hrs by RT-PCR; type: functional, cell-based; method in brief: as §2
Caco-2 [7] = assay: Activation of IBABP gene expression in human Caco-2 cells at 25 uM after 6 days by RT-PCR; type: functional, cell-based
Method in brief: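 Caco-2 cells grown in high-glucose DMEM/15% heat-inactivated FBS, medium changed every 3 days; 23 days post-confluence treated with ligands in DMEM with 15% charcoal-stripped FBS for 6 days. SYBR green real-time QPCR, ΔΔCt normalized to cyclophilin, fold vs vehicle; N = 2.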

[8] = biological target: T3, G-protein coupled bile acid receptor 1 (Homo sapiens) (UniProt Q8TDU6); assay: Activation of TGR5 expressed in HEK293 cells assessed as elevation of cAMP production at 100 uM relative to control; type: functional, cell-based
T3 sequence (whole entry): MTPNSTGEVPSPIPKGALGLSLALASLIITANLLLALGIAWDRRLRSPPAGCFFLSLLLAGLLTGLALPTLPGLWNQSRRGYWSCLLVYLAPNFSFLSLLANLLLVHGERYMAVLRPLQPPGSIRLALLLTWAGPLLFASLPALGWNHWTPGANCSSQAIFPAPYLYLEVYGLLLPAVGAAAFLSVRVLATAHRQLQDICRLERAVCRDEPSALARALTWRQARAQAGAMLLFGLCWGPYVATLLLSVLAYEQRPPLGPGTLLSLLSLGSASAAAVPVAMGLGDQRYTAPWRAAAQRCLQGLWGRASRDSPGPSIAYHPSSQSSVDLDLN
Method in brief: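 HEK293 seeded 0.5 × 10^6 cells/well and transfected 24 h later with TGR5 vector or empty vector. After 2 days, cells were exposed 30 min at 37 °C in fresh medium with 0.2 mM IBMX. Intracellular cAMP was measured by kit after lysis and expressed over vehicle; N = 2.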

Huh-7 [9] = assay: Activation of SHP gene expression in human Huh7 cells at 1 uM after 18 hrs by RT-PCR; type: functional, cell-based
Method in brief: (§4)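 Huh7 seeded 2 × 10^5 cells/well in high-glucose DMEM with 10% FBS. Next day, ligands were added in low-glucose DMEM with 5% charcoal-stripped FBS for 18 h. RNA was read by SYBR green real-time QPCR, ΔΔCt normalised to cyclophilin, and expressed as fold over vehicle; N = 3.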

Huh-7 [10] = assay: Activation of BSEP gene expression in human Huh7 cells at 1 uM after 18 hrs by RT-PCR; type: functional, cell-based; method in brief: as §4
HepG2 [11] = assay: Activation of BSEP gene expression in human HepG2 cells at 1 uM after 18 hrs by RT-PCR; type: functional, cell-based
Method in brief: (§5)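 HepG2 seeded 3 × 10^5 cells/well in M199 with 10% FBS, penicillin/streptomycin and 25 mM HEPES. After 24 h, medium was replaced with ligand-containing medium for 18 h. Total RNA was isolated and analysed by SYBR green real-time QPCR (12.5 ng cDNA, 150 nM primers). Values were derived by ΔΔCt against cyclophilin, as fold over vehicle; N = 3.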

Caco-2 [12] = assay: Activation of IBABP gene expression in human Caco-2 cells at 1 uM after 6 days by RT-PCR; type: functional, cell-based
Method in brief: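 Caco-2 grown in high-glucose DMEM with 15% heat-inactivated FBS, medium changed every 3 days. Treated 23 days postconfluence for 6 days in medium with 15% charcoal-stripped heat-inactivated FBS. RNA was read by SYBR green real-time QPCR, ΔΔCt normalised to cyclophilin, and expressed relative to vehicle; N = 2.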

HepG2 [13] = assay: Decrease in CYP7A1 gene expression in human HepG2 cells at 1 uM after 18 hrs by RT-PCR; type: functional, cell-based; method in brief: as §5
HepG2 [14] = assay: Decrease in CYP7A1 gene expression in human HepG2 cells at 25 uM after 18 hrs by RT-PCR; type: functional, cell-based; method in brief: as §3
HepG2 [15] = assay: Activation of SHP gene expression in human HepG2 cells at 25 uM after 18 hrs by RT-PCR; type: functional, cell-based; method in brief: as §3
HepG2 [16] = assay: Activation of BSEP gene expression in human HepG2 cells at 25 uM after 18 hrs by RT-PCR; type: functional, cell-based; method in brief: as §3
[17] = biological target: T2, Bile acid receptor (Homo sapiens); assay: Activation of human FXR at 50 uM by FXRE TK-luciferase reporter gene assay relative to control
Method in brief: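 HEK293 cells calcium-phosphate cotransfected with full-length hFXR and hRXRα (15 ng each) plus FXREx3-TK-luc reporter (three copies of mouse IBABP IR-1) and β-galactosidase; bile acids 50 µM added in delipidated medium 6-8 h later, harvested 14-16 h later; luciferase normalized to β-gal; N = 3.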

Row | SMILES | Activity [1] | Activity [2] | Activity [3] | Activity (Huh-7 [4]) | Activity (Huh-7 [6]) | Activity (Caco-2 [7]) | Activity (HepG2 [14]) | also measured
1 | C[C@@H](CCC(=O)O)[C@@H]1CC[C@H]2[C@@H]3CC[C@H]4C[C@@H](O)CC[C@@]4(C)[C@H]3CC[C@]21C | Active | Dose-dependent effect | Active | Active | Active | inactive | – | Activity (HepG2 [5]): Active
2 | C=C[C@@]1(C)CC(=O)[C@]2(O)[C@@]3(C)[C@@H](O)CCC(C)(C)[C@@H]3[C@H](O)[C@H](OC(C)=O)[C@@]2(C)O1 | – | – | – | – | – | – | – | Fold change [8]: 16.5
3 | CC(C)c1onc(-c2c(Cl)cccc2Cl)c1COc1ccc(/C=C/c2cccc(C(=O)O)c2)c(Cl)c1 | – | – | – | – | – | – | – | Activity (Huh-7 [9]): Active; Activity (Huh-7 [10]): Active; Activity (HepG2 [11]): Active; Activity (Caco-2 [12]): Active; Activity (HepG2 [13]): Active
4 | C[C@H](CCC(=O)O)[C@H]1CC[C@H]2[C@@H]3[C@@H](O)C[C@@H]4C[C@H](O)CC[C@]4(C)[C@H]3CC[C@]12C | – | – | – | – | – | inactive | Active | –
5 | C[C@H](CCC(=O)O)[C@H]1CC[C@H]2[C@@H]3[C@H](O)C[C@@H]4C[C@H](O)CC[C@]4(C)[C@H]3CC[C@]12C [CHENODIOL] | Active | – | Active | Active | Active | Active | Active | Activity (HepG2 [15]): Active; Activity (HepG2 [16]): Active
6 | C[C@H](CCC(=O)O)[C@H]1CC[C@H]2[C@@H]3CC[C@@H]4C[C@H](O)CC[C@]4(C)[C@H]3CC[C@]12C [LITHOCHOLIC ACID] | Active | Dose-dependent effect | Active | Active | Active | inactive | – | Activity [17]: Active
